Like-named read-outs stand apart in the source and are kept apart here.
Legend:
A549 cells = assay: Alamar Blue cytotoxicity assay, A549; type: cell-based, human
Summary of the method: (§1)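 Cells grown in DMEM with L-glutamine, 10% FBS and 1% penicillin–streptomycin at 37 °C, 5% CO2. They were seeded at 1 × 10^4 cells/well and grown 24 h, then given test compound dilutions in growth medium for 24 h. Alamar Blue was added (final 10 μg/ml) for 2–4 h at 37 °C, and fluorescence was read ([…]). Viability was calculated per line, and IC50s were averaged across HeLa, A549 and MDA-MB-231.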

MDA-MB-231 cells = assay: Alamar Blue cytotoxicity assay, MDA-MB-231; type: cell-based, human; settings: read-out: 24 h IC50 MDA-MB-231
Summary of the method: as §1

HeLa cells [1] = assay: Alamar Blue cytotoxicity assay, HeLa; type: cell-based, human; settings: read-out: 24 h IC50 HeLa
Summary of the method: as §1

VEGFR2 = VEGFR2 (Homo sapiens, UniProt P35968); assay: biochemical
VEGFR2, sequence (P35968 20-1356): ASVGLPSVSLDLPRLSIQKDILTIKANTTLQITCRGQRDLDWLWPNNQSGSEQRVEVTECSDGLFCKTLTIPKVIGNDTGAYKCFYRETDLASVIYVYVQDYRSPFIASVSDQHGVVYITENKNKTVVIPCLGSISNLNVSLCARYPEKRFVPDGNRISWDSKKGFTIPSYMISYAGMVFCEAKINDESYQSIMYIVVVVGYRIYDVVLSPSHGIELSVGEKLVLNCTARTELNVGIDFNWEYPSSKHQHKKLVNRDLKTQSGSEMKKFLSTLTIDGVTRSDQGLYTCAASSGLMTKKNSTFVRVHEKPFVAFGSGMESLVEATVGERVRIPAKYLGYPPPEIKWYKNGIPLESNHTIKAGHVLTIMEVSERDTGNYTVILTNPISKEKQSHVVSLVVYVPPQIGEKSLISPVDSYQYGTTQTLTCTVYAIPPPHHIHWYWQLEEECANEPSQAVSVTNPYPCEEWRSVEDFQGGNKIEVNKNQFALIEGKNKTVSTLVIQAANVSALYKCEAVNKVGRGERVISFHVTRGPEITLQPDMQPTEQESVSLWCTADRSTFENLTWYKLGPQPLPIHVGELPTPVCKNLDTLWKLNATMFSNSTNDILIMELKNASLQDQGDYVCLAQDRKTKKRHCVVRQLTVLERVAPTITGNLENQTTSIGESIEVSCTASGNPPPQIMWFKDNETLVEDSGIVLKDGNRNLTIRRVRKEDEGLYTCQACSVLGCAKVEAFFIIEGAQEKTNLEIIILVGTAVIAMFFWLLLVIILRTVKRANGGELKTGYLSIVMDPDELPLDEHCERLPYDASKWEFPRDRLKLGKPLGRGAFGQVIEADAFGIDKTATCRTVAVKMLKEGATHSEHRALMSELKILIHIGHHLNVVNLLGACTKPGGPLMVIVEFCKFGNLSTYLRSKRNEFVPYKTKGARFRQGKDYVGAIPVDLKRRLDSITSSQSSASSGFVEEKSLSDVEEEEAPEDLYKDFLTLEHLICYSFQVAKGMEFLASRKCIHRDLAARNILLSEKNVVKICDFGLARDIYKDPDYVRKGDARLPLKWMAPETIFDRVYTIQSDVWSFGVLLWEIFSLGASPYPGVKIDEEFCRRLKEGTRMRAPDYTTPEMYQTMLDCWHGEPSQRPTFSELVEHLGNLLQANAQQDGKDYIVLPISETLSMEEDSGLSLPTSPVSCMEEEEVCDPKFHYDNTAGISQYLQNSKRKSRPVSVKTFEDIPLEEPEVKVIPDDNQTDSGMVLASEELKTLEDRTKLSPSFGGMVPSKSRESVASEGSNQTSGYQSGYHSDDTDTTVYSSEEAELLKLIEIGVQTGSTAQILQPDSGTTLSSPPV

EGFR = EGFR (Homo sapiens, UniProt P00533); assay: biochemical
EGFR, sequence (P00533 25-1210): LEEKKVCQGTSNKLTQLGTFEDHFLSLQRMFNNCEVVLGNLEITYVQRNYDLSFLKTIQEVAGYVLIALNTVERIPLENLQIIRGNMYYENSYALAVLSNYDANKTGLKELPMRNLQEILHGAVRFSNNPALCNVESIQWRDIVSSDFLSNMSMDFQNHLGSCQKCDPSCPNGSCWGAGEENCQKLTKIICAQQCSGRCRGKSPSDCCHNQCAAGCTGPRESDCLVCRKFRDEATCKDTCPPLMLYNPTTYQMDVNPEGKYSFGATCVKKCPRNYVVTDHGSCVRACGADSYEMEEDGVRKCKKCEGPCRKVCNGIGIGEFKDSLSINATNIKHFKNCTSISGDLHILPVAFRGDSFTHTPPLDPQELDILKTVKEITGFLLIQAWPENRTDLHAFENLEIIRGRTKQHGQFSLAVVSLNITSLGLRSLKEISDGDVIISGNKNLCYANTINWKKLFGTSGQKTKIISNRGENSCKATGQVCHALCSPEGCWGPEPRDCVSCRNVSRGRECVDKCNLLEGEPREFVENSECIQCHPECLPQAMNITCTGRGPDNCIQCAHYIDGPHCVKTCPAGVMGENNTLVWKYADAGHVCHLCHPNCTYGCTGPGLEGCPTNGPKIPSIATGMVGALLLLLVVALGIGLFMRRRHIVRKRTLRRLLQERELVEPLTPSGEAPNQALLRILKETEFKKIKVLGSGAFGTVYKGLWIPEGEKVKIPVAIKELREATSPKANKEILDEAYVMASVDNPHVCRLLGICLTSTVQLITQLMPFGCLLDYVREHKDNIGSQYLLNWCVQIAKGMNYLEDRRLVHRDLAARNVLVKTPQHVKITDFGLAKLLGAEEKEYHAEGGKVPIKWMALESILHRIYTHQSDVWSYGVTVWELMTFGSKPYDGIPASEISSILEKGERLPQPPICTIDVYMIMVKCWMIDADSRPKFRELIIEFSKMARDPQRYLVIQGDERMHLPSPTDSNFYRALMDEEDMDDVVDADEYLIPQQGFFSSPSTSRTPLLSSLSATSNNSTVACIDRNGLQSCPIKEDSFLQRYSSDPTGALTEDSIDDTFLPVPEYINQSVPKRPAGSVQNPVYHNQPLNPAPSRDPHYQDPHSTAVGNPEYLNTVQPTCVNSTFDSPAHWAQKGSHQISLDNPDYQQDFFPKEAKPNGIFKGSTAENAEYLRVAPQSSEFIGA

[2] = test system: HeLa, A549 and MDA-MB-231 cells; assay: Average cytotoxicity over the tested cell lines; type: cell-based; settings: Homo sapiens, 24 h, read-out: average IC50 against the tested cell lines
Summary of the method: as §1

caspase-8 in HeLa cells = assay: Caspase-8 activity assay; type: cell-based, human; settings: 5 and 10 μM, 24 h
Summary of the method: (§2)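 HeLa cells were seeded at 1 × 10^5/well in duplicate and grown 24 h. They were then treated with test compound at 1, 5, 10 and 20 µM, with 0.1% DMSO (v/v) as control. After 24 h, activity was measured with the Caspase-Glo 3/7 (caspase-3/7), Caspase-Glo 8 (caspase-8) or Caspase-Glo 9 (caspase-9) kit.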

HeLa cells [3] = assay: ROS production; type: cell-based, human; settings: 40 μM, 24 h
Summary of the method: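 HeLa cells were treated with test compound at 10 or 40 µM for 24 h, with 0.1% DMSO (v/v) as control. Intracellular superoxide was detected with the Muse Oxidative Stress Kit, and cells were analysed on a Muse Cell Analyzer. The read-out was the percentage of cells with elevated ROS.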

HeLa cells [4] = assay: Annexin V/PI apoptosis assay; type: cell-based, human; settings: 24 h
Summary of the method: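 HeLa cells were exposed to test compound at 5 or 10 μM for 24 h, with an untreated control. Apoptotic versus necrotic death was scored by annexin V/PI staining, reported as percentage of cells undergoing apoptosis.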

caspase-9 in HeLa cells = assay: Caspase-9 activity assay; type: cell-based, human; settings: 5 and 10 μM, 24 h
Summary of the method: as §2

[5] = test system: caspase-3/7 in HeLa cells; assay: Caspase-3/7 activity assay; type: cell-based, human; settings: 10 μM, 24 h
Summary of the method: as §2

[6] = read-out: 24 h IC50 A549, Alamar Blue, 24 h treatment
[7] = Homo sapiens, A549, 24 h, read-out: 24 h IC50 A549, Alamar Blue, 24 h treatment

Compound	IC50 (A549 cells; [7]) [µM]	IC50 (MDA-MB-231 cells; Homo sapiens, MDA-MB-231, 24 h) [µM]	IC50 [2] [µM]	IC50 (HeLa cells [1]; Homo sapiens, HeLa, 24 h) [µM]	also measured
COc1cc(OC)c(OC)cc1C=NNC(=O)CN1C(=O)NC(c2ccccc2)(c2ccccc2)C1=O [Compound 12]					IC50 (A549 cells; [6]): 116 ± 1.3 µM; IC50 (MDA-MB-231 cells; Alamar Blue, 24 h treatment): > 350 µM; IC50 (HeLa cells [1]; Alamar Blue, 24 h treatment): 39 ± 3.1 µM
O=C(CN1C(=O)NC(c2ccccc2)(c2ccccc2)C1=O)NN=C1C(=O)Nc2ccc([N+](=O)[O-])cc21 [Compound 18, 2-(2,5-Dioxo-4,4-diphenylimidazolidin-1-yl)-N′-(5-nitro-2-oxoindolin-3-ylidene)acetohydrazide]	229 ± 5.2	80 ± 0.7	113	30 ± 1.2	IC50 (VEGFR2): 2.52 ± 0.09 µM; IC50 (EGFR): 0.37 ± 0.01 µM
CCOC(=O)CN1C(=O)NC(c2ccccc2)(c2ccccc2)C1=O [Compound 2, ethyl (5,5-diphenylhydantoin-3-yl)acetate]	108 ± 3.7	263 ± 3.4		241 ± 1.3	
O=C(CN1C(=O)NC(c2ccccc2)(c2ccccc2)C1=O)NN=C1C(=O)Nc2ccc(F)cc21 [Compound 16, 2-(2,5-Dioxo-4,4-diphenylimidazolidin-1-yl)-N′-(5-fluoro-2-oxoindolin-3-ylidene)acetohydrazide]	95 ± 1	64 ± 0.6	59	18.5 ± 1.6	change of caspase-8 activity (caspase-8 in HeLa cells): no significant changes; cells with increased level of ROS production (HeLa cells [3]): 37.7%; IC50 (VEGFR2): 0.09 ± 0.01 µM; percentage of apoptotic cells (HeLa cells [4]; 5 μM): 48.6%; percentage of apoptotic cells (HeLa cells [4]; 10 μM): 63.4%; IC50 (EGFR): 6.17 ± 0.22 µM; change of caspase-9 activity (caspase-9 in HeLa cells): no significant changes; change of caspase-3/7 activity [5]: approximately 40%
O=C(CN1C(=O)NC(c2ccccc2)(c2ccccc2)C1=O)NN=Cc1ccc2c(c1)OCO2 [Compound 10, N′-(Benzo[d][1,3]dioxol-5-ylmethylene)-2-(2,5-dioxo-4,4-diphenylimidazolidin-1-yl)acetohydrazide]	267 ± 6	200 ± 4.1		113 ± 0.9	
O=C(CN1C(=O)NC(c2ccccc2)(c2ccccc2)C1=O)NN=C1C(=O)Nc2ccc(Cl)cc21 [Compound 15, N′-(5-Chloro-2-oxoindolin-3-ylidene)-2-(2,5-dioxo-4,4-diphenylimidazolidin-1-yl)acetohydrazide]	72 ± 3	311 ± 5.5		53 ± 2.2	
O=C(CN1C(=O)NC(c2ccccc2)(c2ccccc2)C1=O)NN=Cc1ccc(Cl)cc1 [Compound 5, N'-(4-Chlorobenzylidene)-2-(2,5-dioxo-4,4-diphenylimidazolidin-1-yl)acetohydrazide]	157 ± 1.4	196 ± 1.7		123 ± 2.6	
COc1cc(C=NNC(=O)CN2C(=O)NC(c3ccccc3)(c3ccccc3)C2=O)cc(OC)c1OC [Compound 11, 2-(2,5-Dioxo-4,4-diphenylimidazolidin-1-yl)-N′-(3,4,5-trimethoxybenzylidene)acetohydrazide]	170 ± 4.2	133 ± 0.7		53 ± 2.1	
O=C(CN1C(=O)NC(c2ccccc2)(c2ccccc2)C1=O)NN=C1C(=O)Nc2ccccc21 [Compound 14, 2-(2,5-Dioxo-4,4-diphenylimidazolidin-1-yl)-N′-(2-oxoindolin-3-ylidene)acetohydrazide]	116 ± 1.6	123 ± 0.8		30 ± 2.6	
NNC(=O)CN1C(=O)NC(c2ccccc2)(c2ccccc2)C1=O [Compound 3, 2-(2,4-dioxo-5,5-diphenylimidazolidin-3-yl)acetohydrazide]	278 ± 7.5	278 ± 2		236 ± 3.5	
O=C(CN1C(=O)NC(c2ccccc2)(c2ccccc2)C1=O)NN=Cc1c[nH]c2ccccc12 [Compound 13, N′-((1H-indol-3-yl)methylene)-2-(2,5-dioxo-4,4-diphenylimidazolidin-1-yl)acetohydrazide]	160 ± 0.8	156 ± 3.1	109	10 ± 2.1	IC50 (VEGFR2): 0.47 ± 0.09 µM; IC50 (EGFR): 0.1 ± 0.02 µM
COc1ccc(C=NNC(=O)CN2C(=O)NC(c3ccccc3)(c3ccccc3)C2=O)cc1OC [Compound 8, N′-(3,4-Dimethoxybenzylidene)-2-(2,5-dioxo-4,4-diphenylimidazolidin-1-yl)acetohydrazide]	162 ± 2.3	154 ± 1.1		60 ± 3.3	
O=C(CN1C(=O)NC(c2ccccc2)(c2ccccc2)C1=O)NN=C1C(=O)Nc2ccc(Br)cc21 [Compound 17, N′-(5-Bromo-2-oxoindolin-3-ylidene)-2-(2,5-dioxo-4,4-diphenylimidazolidin-1-yl)acetohydrazide]	77 ± 1.5	138 ± 2.6	81	29 ± 1.7	
CC(=O)O[C@@]12CO[C@@H]1C[C@H](O)[C@@]1(C)C(=O)[C@H](O)C3=C(C)[C@@H](OC(=O)[C@H](O)[C@@H](NC(=O)OC(C)(C)C)c4ccccc4)C[C@@](O)([C@@H](OC(=O)c4ccccc4)[C@H]21)C3(C)C [Docetaxel, reference compound]	100	100 ± 2.2	83	100 ± 3.8	IC50 (A549 cells; [6]): 50 ± 1.3 µM
COc1cc(C=NNC(=O)CN2C(=O)NC(c3ccccc3)(c3ccccc3)C2=O)ccc1O [Compound 9, 2-(2,5-Dioxo-4,4-diphenylimidazolidin-1-yl)-N′-(4-hydroxy-3-methoxybenzylidene)acetohydrazide]	175 ± 4.3	136 ± 3.9		50 ± 1	
COc1ccc2c(c1)C(=NNC(=O)CN1C(=O)NC(c3ccccc3)(c3ccccc3)C1=O)C(=O)N2 [Compound 19, 2-(2,5-Dioxo-4,4-diphenylimidazolidin-1-yl)-N′-(5-methoxy-2-oxoindolin-3-ylidene)acetohydrazide]	170 ± 2.2	174 ± 2.9		118 ± 1.3	
